Results from ChEMBL document CHEMBL4819012, “Discovery of novel 2-aryl-3-sulfonamido-pyridines (HoAns) as microtubule polymerization inhibitors with potent antitumor activities” (Eur J Med Chem, 2021).

Columns and labels:
SW-620 = assay: Induction of apoptosis in human SW-620 cells assessed as late apoptotic cells at 0.5 uM measured after 24 hrs by PI/Annexin V staining based flow cytometry assay (reference value: 3.66%); assay type: functional
RKO = assay: Induction of cell cycle arrest in human RKO cells assessed as accumulation of cells in S phase at 0.5 uM measured after 24 hrs by PI staining based flow cytometry method (reference value: 49.66%); assay type: functional
MCF7 = assay: Antiproliferative activity against human MCF7 cells assessed as cell viability at 10 uM measured after 72 hrs by MTS method; assay type: functional; settings: read-out: Activity
Outline: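 Single-concentration screen at 10 µM for 72 h. Log-phase cells plated at 5×10^3–6×10^3 per well for 24 h before dosing, five replicate wells. Viability measured by MTS: 10% MTS in fresh medium, 30 min or more at 37 °C in dark, absorbance 490 nm.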

NCI-H460 = assay: Antiproliferative activity against human NCI-H460 cells assessed as cell viability measured after 72 hrs by MTS method; assay type: functional, cell-based; settings: NCI-H460, 72 h
Outline: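 Log-phase cells plated at 5×10^3–6×10^3 per well for 24 h, then given graded compound concentrations in fresh medium for 72 h, five replicate wells. Medium replaced with medium containing 10% MTS, 30 min or more at 37 °C in dark; OD 490 nm read. IC50 by nonlinear regression; mean ± SD of at least three experiments.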

Row | Compound | Activity (SW-620) | Activity (RKO) | viability at 10 µM (MCF7) | IC50 (NCI-H460)
1 | COc1ccc(S(=O)(=O)Nc2cccnc2-c2ccc(C#N)c(F)c2)cc1 | 3.11% | 46.37% | > 70% | –
2 | COc1ccc(S(=O)(=O)Nc2cccnc2Nc2ccc(O)cc2)cc1 [ABT-751] | – | – | – | 2040 nM
